# Legend:
# Type in all cases: functional
# Mus musculus [1] = test: Antitumor activity expressed as %T/C was tested against Dalton's lymphoma at the dosage of 10 mg/Kg (ip)
# Procedure, shortened: (§1)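 Dalton's lymphoma: 2 × 10⁷ ascites cells were given ip to DbA mice, 18–20 g. A single ip dose in 0.89% saline followed on day two, with saline-injected controls. Mean life span was calculated excluding mice that survived 6 months or more. T/C% is the mean survival of treated mice, excluding tumour-free survivors, divided by the mean life span of untreated mice ×100.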
# Mus musculus [2] = test: Antitumor activity expressed as %T/C was tested against fibrosarcoma at the dosage of 5 mg/Kg (sc)
# Procedure, shortened: (§2)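 Fibrosarcoma: 4 × 10⁶ cells were given sc to C₃H/He mice, 25–30 g. A single ip or sc dose in 0.89% saline followed on day three, with saline-injected controls. Mean life span of nonsurvivors excludes mice surviving 6 months or more, which were counted as tumour-free. T/C% is treated mean survival, excluding tumour-free survivors, divided by untreated mean life span ×100.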
# Mus musculus [3] = test: Antitumor activity expressed as average body weight change was tested against fibrosarcoma at the dosage of 10 mg/kg (Ip)
# Procedure, shortened: (§3)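 Fibrosarcoma-bearing C₃H/He mice (4 × 10⁶ cells sc) received a single ip or sc dose in 0.89% saline on day three after transplant; controls received saline. The day of injection was taken as day zero. Mice were weighed on alternate days up to 4 weeks. Values are average % weight change from the day of treatment to day 21.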
# Mus musculus [4] = test: Antitumor activity expressed as %T/C was tested against fibrosarcoma at the dosage of 50 mg/Kg (ip); procedure, shortened: as §2
# Mus musculus [5] = test: Antitumor activity expressed as mean life span of nonsurvivors in days (T/C) was tested against fibrosarcoma at the dosage of 25 mg/kg (sc); 41/26
# Procedure, shortened: (§4)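 On day 3 after transplantation they received a single ip or sc dose of compound freshly suspended in 0.89% saline. Saline-injected controls were used, with 5–10 mice per group. Mean life span of treated nonsurvivors is shown against untreated controls, excluding mice surviving ≥6 months.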
# Mus musculus [6] = test: Antitumor activity expressed as the no. of mice surviving >6 months was tested against fibrosarcoma at the dosage of 25 mg/kg (ip)
# Procedure, shortened: (§5)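 Fibrosarcoma was established by sc inoculation of 4 × 10⁶ cells in mice. On day 3 they received a single ip or sc injection of compound freshly suspended in 0.89% saline, with 5–10 mice per group. The count is of mice surviving 6 months or more after treatment, scored as tumor-free, with the percentage of the group also given.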
# Mus musculus [7] = test: Antitumor activity expressed as the no. of mice surviving >6 months was tested against fibrosarcoma at the dosage of 10 mg/kg (ip); procedure, shortened: as §5
# Mus musculus [8] = test: Antitumor activity expressed as the no. of mice surviving >6 months was tested against fibrosarcoma at the dosage of 5 mg/kg (ip); procedure, shortened: as §5
# Mus musculus [9] = test: Antitumor activity against Dalton's lymphoma infected mice at the dosage of 2 mg/kg (ip) and expressed as no. of mice injected; T/C= 5/5
# Mus musculus [10] = test: Antitumor activity expressed as average body weight change was tested against fibrosarcoma at the dosage of 10 mg/kg (sc); procedure, shortened: as §3
# Mus musculus [11] = test: Antitumor activity expressed as mean life span of nonsurvivors in days (T/C) was tested against fibrosarcoma at the dosage of 50 mg/kg (ip); 45/27; procedure, shortened: as §4
# Mus musculus [12] = test: Antitumor activity against Dalton's lymphoma infected mice at the dosage of 25 mg/kg (ip) and expressed as no. of mice injected; T/C= 5/5
# Mus musculus [13] = test: Antitumor activity expressed as mean life span of nonsurvivors in days (T/C) was tested against fibrosarcoma at the dosage of 25 mg/kg (ip); 40/28; procedure, shortened: as §4
# Mus musculus [14] = test: Antitumor activity against fibrosarcoma infected mice at the dosage of 10 mg/kg (ip) and expressed as no. of mice injected; T/C= 6/6
# Mus musculus [15] = test: Antitumor activity against fibrosarcoma infected mice at the dosage of 25 mg/kg (sc) and expressed as no. of mice injected; T/C= 8/9
# Mus musculus [16] = test: Antitumor activity against fibrosarcoma infected mice at the dosage of 5 mg/kg (ip) and expressed as no. of mice injected; T/C= 8/6
# Mus musculus [17] = test: Antitumor activity expressed as average body weight change was tested against fibrosarcoma at the dosage of 25 mg/kg (Ip); procedure, shortened: as §3
# Mus musculus [18] = test: Antitumor activity expressed as mean life span of nonsurvivors in days (T/C) was tested against Dalton's lymphoma at the dosage of 2 mg/kg (ip); 27/21
# Mus musculus [19] = test: Antitumor activity expressed as %T/C was tested against fibrosarcoma at the dosage of 25 mg/Kg (sc); procedure, shortened: as §2
# Mus musculus [20] = test: Antitumor activity expressed as mean life span of nonsurvivors in days (T/C) was tested against fibrosarcoma at the dosage of 10 mg/kg (sc); 37/27; procedure, shortened: as §4
# Mus musculus [21] = test: Antitumor activity expressed as mean life span of nonsurvivors in days (T/C) was tested against fibrosarcoma at the dosage of 5 mg/kg (ip); 41/27; procedure, shortened: as §4
# Mus musculus [22] = test: Antitumor activity against fibrosarcoma infected mice at the dosage of 5 mg/kg (sc) and expressed as no. of mice injected; T/C= 7/7
# Mus musculus [23] = test: Antitumor activity expressed as %T/C was tested against fibrosarcoma at the dosage of 10 mg/Kg (sc); procedure, shortened: as §2
# Mus musculus [24] = test: Antitumor activity against Dalton's lymphoma infected mice at the dosage of 10 mg/kg (ip) and expressed as no. of mice injected; T/C= 5/5
# Mus musculus [25] = test: Antitumor activity expressed as average body weight change was tested against fibrosarcoma at the dosage of 5 mg/kg (Ip); procedure, shortened: as §3
# Mus musculus [26] = test: Antitumor activity expressed as mean life span of nonsurvivors in days (T/C) was tested against fibrosarcoma at the dosage of 10 mg/kg (ip); 38/26; procedure, shortened: as §4
# Mus musculus [27] = test: Antitumor activity against fibrosarcoma infected mice at the dosage of 25 mg/kg (ip) and expressed as no. of mice injected; T/C= 10/10
# Mus musculus [28] = test: Antitumor activity expressed as %T/C was tested against fibrosarcoma at the dosage of 5 mg/Kg (ip); procedure, shortened: as §2
# Mus musculus [29] = test: Antitumor activity expressed as mean life span of nonsurvivors in days (T/C) was tested against Dalton's lymphoma at the dosage of 25 mg/kg (ip); 41/21
# Mus musculus [30] = test: Antitumor activity expressed as %T/C was tested against Dalton's lymphoma at the dosage of 2 mg/Kg (ip); procedure, shortened: as §1
# Mus musculus [31] = test: Antitumor activity expressed as the no. of mice surviving >6 months was tested against fibrosarcoma at the dosage of 50 mg/kg (ip); procedure, shortened: as §5
# Mus musculus [32] = test: Antitumor activity against fibrosarcoma infected mice at the dosage of 50 mg/kg (ip) and expressed as no. of mice injected; T/C= 8/8
# Mus musculus [33] = test: Antitumor activity expressed as %T/C was tested against fibrosarcoma at the dosage of 25 mg/Kg (ip); procedure, shortened: as §2
# Mus musculus [34] = test: Antitumor activity against fibrosarcoma infected mice at the dosage of 10 mg/kg (sc) and expressed as no. of mice injected; T/C= 8/7
# Mus musculus [35] = test: Antitumor activity expressed as average body weight change was tested against fibrosarcoma at the dosage of 25 mg/kg (sc); procedure, shortened: as §3
# Mus musculus [36] = test: Antitumor activity expressed as mean life span of nonsurvivors in days (T/C) was tested against Dalton's lymphoma at the dosage of 10 mg/kg (ip); 33/21
# Mus musculus [37] = test: Antitumor activity expressed as average body weight change was tested against fibrosarcoma at the dosage of 50 mg/kg (Ip); procedure, shortened: as §3
# Mus musculus [38] = test: Antitumor activity expressed as %T/C was tested against Dalton's lymphoma at the dosage of 25 mg/Kg (ip); procedure, shortened: as §1
# Mus musculus [39] = test: Antitumor activity expressed as %T/C was tested against fibrosarcoma at the dosage of 10 mg/Kg (ip); procedure, shortened: as §2
# Mus musculus [40] = test: Antitumor activity expressed as average body weight change was tested against fibrosarcoma at the dosage of 5 mg/kg (sc); procedure, shortened: as §3
# Mus musculus [41] = test: Antitumor activity expressed as the no. of mice surviving >6 months was tested against fibrosarcoma at the dosage of 25 mg/kg (sc); procedure, shortened: as §5
# Mus musculus [42] = test: Antitumor activity expressed as mean life span of nonsurvivors in days (T/C) was tested against fibrosarcoma at the dosage of 5 mg/kg (sc); 36/26; procedure, shortened: as §4
smiles,measurement,setting,value
O=C(NN=C(S)c1ccco1)c1ccccc1O,T/C,Mus musculus [1],157%
same,T/C,Mus musculus [2],139%
same,Average body weight change,Mus musculus [3],11.27%
same,T/C,Mus musculus [4],167%
same,T/C,Mus musculus [5],41 days
same,No. of mice surviving >6 months,Mus musculus [6],5
same,No. of mice surviving >6 months,Mus musculus [7],3
same,No. of mice surviving >6 months,Mus musculus [8],4
same,T/C,Mus musculus [9],5
same,Average body weight change,Mus musculus [10],12.31%
same,T/C,Mus musculus [11],45 days
same,T/C,Mus musculus [12],5
same,T/C,Mus musculus [13],40 days
same,T/C,Mus musculus [14],6
same,T/C,Mus musculus [15],8
same,T/C,Mus musculus [16],8
same,Average body weight change,Mus musculus [17],7.88%
same,T/C,Mus musculus [18],27 days
same,T/C,Mus musculus [19],158%
same,T/C,Mus musculus [20],37 days
same,T/C,Mus musculus [21],41 days
same,T/C,Mus musculus [22],7
same,T/C,Mus musculus [23],137%
same,T/C,Mus musculus [24],5
same,Average body weight change,Mus musculus [25],15.1%
same,T/C,Mus musculus [26],38 days
same,T/C,Mus musculus [27],10
same,T/C,Mus musculus [28],152%
same,T/C,Mus musculus [29],41 days
same,T/C,Mus musculus [30],128%
same,No. of mice surviving >6 months,Mus musculus [31],6
same,T/C,Mus musculus [32],8
same,T/C,Mus musculus [33],143%
same,T/C,Mus musculus [34],8
same,Average body weight change,Mus musculus [35],9.96%
same,T/C,Mus musculus [36],33 days
same,Average body weight change,Mus musculus [37],2.65%
same,T/C,Mus musculus [38],195%
same,T/C,Mus musculus [39],146%
same,Average body weight change,Mus musculus [40],11.62%
same,No. of mice surviving >6 months,Mus musculus [41],6
same,T/C,Mus musculus [42],36 days
